Molecules are shown by their SMILES.

The results in this text go back to ChEMBL document CHEMBL3856185, “Discovery of a sulfamate-based steroid sulfatase inhibitor with intrinsic selective estrogen receptor modulator properties” (Eur J Med Chem, 2016).

Data set [1] deals with T1, Estrogen receptor (Homo sapiens, UniProt P03372).
T1 sequence (P03372 whole entry): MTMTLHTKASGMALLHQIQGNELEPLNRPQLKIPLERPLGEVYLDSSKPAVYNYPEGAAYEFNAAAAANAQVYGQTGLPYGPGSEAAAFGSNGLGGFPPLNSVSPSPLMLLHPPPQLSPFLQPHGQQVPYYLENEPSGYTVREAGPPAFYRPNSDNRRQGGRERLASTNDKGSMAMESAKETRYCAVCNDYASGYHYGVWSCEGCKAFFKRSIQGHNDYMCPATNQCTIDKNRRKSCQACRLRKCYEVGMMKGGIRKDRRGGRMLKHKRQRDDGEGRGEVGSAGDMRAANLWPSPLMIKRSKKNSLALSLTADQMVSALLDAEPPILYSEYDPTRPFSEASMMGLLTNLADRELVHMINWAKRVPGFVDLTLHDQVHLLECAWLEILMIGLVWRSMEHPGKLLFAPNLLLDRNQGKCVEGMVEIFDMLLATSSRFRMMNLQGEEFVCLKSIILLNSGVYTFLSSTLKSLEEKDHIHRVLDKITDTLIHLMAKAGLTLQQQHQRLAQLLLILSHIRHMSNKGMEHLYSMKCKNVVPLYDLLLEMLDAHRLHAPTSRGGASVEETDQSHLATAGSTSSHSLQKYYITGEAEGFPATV
In words: Agonist activity at ERalpha in estrogen-sensitive human T47D cells assessed as cell proliferation at 1 uM after 7 days by MTS assay. In kind it is cell-based. To be noted: 168 h. The method in brief:
(§1)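 Seeded 3000 cells/well, 48 h attachment. Compounds diluted from DMSO (final ≤0.1%) in medium, renewed every 2 days for 7 days. Proliferation read by MTS, 4 h at 37 °C, absorbance 490 nm. Control (medium + DMSO) set to 100%. Mean ± SD of triplicates.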
Background: Tetrazolium dyes change colour on reduction, which living cells bring about.

Data set [2] concerns the target T1, Estrogen receptor. The data set can be described thus: Agonist activity at ERalpha in estrogen-sensitive human T47D cells assessed as cell proliferation at 0.1 uM after 7 days by MTS assay. To be noted: 168 h. It counts as cell-based. The method in brief:
as §1

Data set [3] addresses T1, Estrogen receptor. The data set can be described thus: Agonist activity at ERalpha in estrogen-sensitive human T47D cells assessed as cell proliferation at 0.01 uM after 7 days by MTS assay. It counts as cell-based. To be noted: 168 h. The essentials:
as §1

A short description of data set [4]: Cytotoxicity against estrogen-sensitive human T47D cells assessed as reduction in cell proliferation at 5 uM after 7 days by MTS assay. It counts as toxicity, cell-based. The settings on record: 168 h. The method in brief:
as §1

A short description of data set [5]: Cytotoxicity against estrogen-sensitive human T47D cells assessed as reduction in cell proliferation at 0.01 to 1 uM after 7 days by MTS assay. In kind it is toxicity, cell-based. The settings on record: 168 h. The method in brief: as §1
A short description of data set [6]: Cytotoxicity against human Saos2 cells assessed as reduction in cell proliferation at 5 to 10 uM after 7 days by MTS assay. It counts as toxicity, cell-based. To be noted: saos-2, 168 h. The method in brief: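 Saos-2 cells in phenol-red-free McCoy's 5A with 10% charcoal-stripped FBS. Seeded 3000 cells/well, treated after 24 h with compounds from 1 nM to 10 µM (DMSO ≤0.1% final), renewed every 2 days for 7 days. MTS 2 h at 37 °C, absorbance 490 nm. Control (medium + DMSO) = 100%. Mean ± SD of triplicates.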

In data set [7] the target is T2, Estrogen receptor (Homo sapiens) (UniProt P03372).
T2 sequence (whole entry): T1 sequence (P03372 whole entry)
The data set can be described thus: Antiestrogenic activity at ERalpha in estrogen-sensitive human T47D cells assessed as blockage of E2 stimulated cell proliferation at 5 uM after 7 days in presence of E2 by MTS assay. It counts as cell-based. The method in brief:
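Estrogen-deprived T-47D cells (RPMI, insulin 50 ng/mL, 5% charcoal-stripped FBS) seeded at 3000 cells/well, attached 48 h. Then treated 7 days with compound plus E2 (0.1 nM), medium renewed every 2 days. DMSO final ≤0.1%. MTS added 4 h, A490. Control (medium + DMSO) = 100%. Mean ± SD of triplicates.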

The next data set addresses T3, Steryl-sulfatase (Homo sapiens, UniProt P08842).
T3 sequence (P08842 whole entry): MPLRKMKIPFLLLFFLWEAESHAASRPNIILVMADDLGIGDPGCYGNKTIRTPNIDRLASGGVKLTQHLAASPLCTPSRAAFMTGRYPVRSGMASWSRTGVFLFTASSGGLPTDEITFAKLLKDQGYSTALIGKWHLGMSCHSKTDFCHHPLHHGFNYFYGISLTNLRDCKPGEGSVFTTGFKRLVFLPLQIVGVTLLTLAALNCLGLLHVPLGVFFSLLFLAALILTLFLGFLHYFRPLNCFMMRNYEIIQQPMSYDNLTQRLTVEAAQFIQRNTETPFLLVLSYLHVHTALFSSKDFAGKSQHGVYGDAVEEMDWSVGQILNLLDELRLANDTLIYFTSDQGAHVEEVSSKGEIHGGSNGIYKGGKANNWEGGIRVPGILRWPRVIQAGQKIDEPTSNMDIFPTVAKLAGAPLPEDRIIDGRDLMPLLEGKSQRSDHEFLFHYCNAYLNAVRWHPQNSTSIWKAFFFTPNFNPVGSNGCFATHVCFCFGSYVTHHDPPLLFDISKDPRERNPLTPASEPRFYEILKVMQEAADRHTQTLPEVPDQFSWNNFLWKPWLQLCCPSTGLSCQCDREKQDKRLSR
The data set can be described thus: Inhibition of steroid sulfatase (unknown origin) expressed in HEK293 cells assessed as reduction in transformation of [3H]-E1S to E1 after 2 hrs by liquid scintillation counting. It counts as cell-based. The method in brief: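 Homogenate of STS-overexpressing HEK-293 cells (lysed by 5 freeze (−80 °C)/thaw (4 °C) cycles) incubated 2 h at 37 °C with inhibitors 0.01–1 µM and [3H]-E1S 9 nM adjusted to 1 µM with E1S, in Tris-acetate pH 7.4 with 5 mM EDTA, 10% glycerol. Xylene extraction separated E1 from E1S; scintillation counting; % inhibition vs no-inhibitor control; IC50 from curve; triplicates, mean ± SD.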

Regarding `O=C(c1ccc(CN(Cc2ccc(O)cc2)Cc2ccco2)cc1)N1CCc2ccc(O)cc2C1`, the Activity at Estrogen receptor [1] is listed as 200.3%; on Estrogen receptor [2], 138%; at Estrogen receptor [3], 108.2%.

On to `NS(=O)(=O)Oc1ccc2c(c1)CN(C(=O)c1ccc(CN(Cc3ccccn3)Cc3ccco3)cc1)CC2`, for which the Activity entry in data set [4] is “Toxic”.

As for `O=C(c1ccc(CN(Cc2ccc(OCCCN3CCCCC3)cc2)Cc2ccccn2)cc1)N1CCc2ccc(O)cc2C1`, the values for the Activity at Estrogen receptor [1], on Estrogen receptor [2] and on Estrogen receptor [3] were 60.7%, 104.5% and 105.9%, respectively.

In the case of `Cc1ccc(CN(Cc2ccc(C(=O)N3CCc4ccc(O)cc4C3)cc2)Cc2ccco2)s1`, the Activity on Estrogen receptor [1] was 96.8%; on Estrogen receptor [2], 103.2%; in data set [5], “Non-Toxic”; in data set [6], “Toxic”; in data set [7], 84%; on Estrogen receptor [3], 97.1%.

Take `O=C(c1ccc(CN(Cc2ccc(Br)cc2)Cc2ccco2)cc1)N1CCc2ccc(O)cc2C1`: the Activity turned out to be 59.2% on Estrogen receptor [1], 109.4% on Estrogen receptor [2] and 106.3% on Estrogen receptor [3].

For the compound `COc1cc2c(cc1OS(N)(=O)=O)CC[C@@H]1[C@@H]2CC[C@@]2(C)[C@H]1CC[C@@]2(O)Cc1ccccc1`, the half-maximal inhibitory concentration (IC50) on Steryl-sulfatase was 0.05 nM.

As to `Cc1ccc(CN(Cc2ccc(C(=O)N3CCc4ccc(OS(N)(=O)=O)cc4C3)cc2)Cc2ccco2)s1`, the IC50 at Steryl-sulfatase was found to be 8.9 nM. Besides, the Activity entry in data set [4] and in data set [6] was “Toxic” each time.

Take `COc1ccc(CN(Cc2ccc(C(=O)N3CCc4ccc(O)cc4C3)cc2)Cc2ccccn2)cc1`: the Activity at Estrogen receptor [1] is recorded as 100.9%; in data set [4], “Toxic”; on Estrogen receptor [2], 104.6%; in data set [5] it was “Non-Toxic”; on Estrogen receptor [3], 105.6%.

With `O=C(c1ccc(CN(CCN2CCOCC2)Cc2ccco2)cc1)N1CCc2ccc(O)cc2C1`, the Activity at Estrogen receptor [1] turned out to be 118.8%; on Estrogen receptor [2], 105.9%; on Estrogen receptor [3], 108.2%.

Regarding `O=C(c1ccc(OCCN2CCCCC2)cc1)c1c(-c2ccc(O)cc2)sc2cc(O)ccc12` [RALOXIFENE], the Activity entry in data set [4] and in data set [6] was “Toxic” throughout.

As for `Cc1ccc(CN(Cc2ccc(C(=O)N3CCc4ccc(O)cc4C3)cc2)Cc2ccccn2)s1`, the Activity was 78.9% on Estrogen receptor [1], 105.4% on Estrogen receptor [2] and 100.6% at Estrogen receptor [3].

`COc1ccc(CN(Cc2ccc(C(=O)N3CCc4ccc(OS(N)(=O)=O)cc4C3)cc2)Cc2ccccn2)cc1`: in data set [4], the Activity result is listed as “Toxic”.

For the compound `O=C(c1ccc(CN(Cc2ccco2)Cc2ccccc2OCCCN2CCCCC2)cc1)N1CCc2ccc(O)cc2C1`, the Activity on Estrogen receptor [1] is recorded as 0%; at Estrogen receptor [2], 105.9%; at Estrogen receptor [3] it was 96.8%.

`O=C(c1ccc(CN(Cc2ccc(OCCCN3CCCCC3)cc2)Cc2ccco2)cc1)N1CCc2ccc(O)cc2C1`: the Activity at Estrogen receptor [1] is reported as 133.7%; on Estrogen receptor [2], 119.7%; on Estrogen receptor [3], 95.6%.

With `O=C(c1ccc(CN(CCCn2ccnc2)Cc2ccco2)cc1)N1CCc2ccc(O)cc2C1`, the Activity on Estrogen receptor [1] came out at 114.6%; on Estrogen receptor [2], 98.5%; at Estrogen receptor [3] it was 94.9%.

For `O=C(c1ccc(CN(CCCn2ccnc2)Cc2ccccn2)cc1)N1CCc2ccc(O)cc2C1`, the figures for the Activity at Estrogen receptor [1], on Estrogen receptor [2] and at Estrogen receptor [3] were 39.2%, 112.9% and 102.8%, respectively.

Regarding `O=C(c1ccc(CN(Cc2ccccn2)Cc2ccccc2OCCCN2CCCCC2)cc1)N1CCc2ccc(O)cc2C1`, the Activity at Estrogen receptor [1] is 37.1%; on Estrogen receptor [2] it was 99.8%; at Estrogen receptor [3] it was 102.8%.

As for `O=C(c1ccc(CN(Cc2ccccn2)Cc2ccco2)cc1)N1CCc2ccc(O)cc2C1`, the Activity at Estrogen receptor [1] is listed as 103.5%; at Estrogen receptor [2] it was 103.2%; in data set [5] it was “Non-Toxic”; at Estrogen receptor [3], 104.1%.

As a reminder, the IC50 is the midpoint of a concentration-inhibition curve.
